Test results as given in PMC5413378 (Cancer research, 2017).

How the values were obtained:
BRD4 = BRD4 (Mus musculus, UniProt Q9ESU6); assay: BRD4 protein in mouse liver tissue; format: in vivo; conditions: single dose 5 mg/kg
TNBC cell lines [1] = format: cell-based, human
MDA-MB-468 cells = assay: Proteomic profiling; format: cell-based, human; conditions: 2 h
[2] = Pharmacokinetics in WHIM24 tumor-bearing mice; format: in vivo; conditions: single dose 10 mg/kg, at 1 and 3 h; concentrations diminished rapidly
BET proteins [3] = assay: Pharmacodynamic analysis in WHIM24 tumors; format: in vivo, SCID mice
[4] = test system: caspase-3 and poly(ADP-ribose) polymerase (PARP); assay: Caspase-3 and PARP cleavage by immunoblotting; format: cell-based, human; conditions: as low as
[5] = test system: MDA-MB-231 xenograft model; assay: MDA-MB-231 xenograft efficacy study; format: in vivo; conditions: for antitumor activity: IV; for weight loss or overt toxicity: MDA-MB-231 model
How it was run: (§1)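 SCID mice bearing MDA-MB-231 xenografts or serially passaged WHIM24 PDX tumours were randomised once tumours reached 80-200 mm3. Test compound was given IV in 10% PEG400: 3% Cremophor: 87% PBS, 3 times per week for 3 weeks. Tumour size and body weight were measured 2-3 times weekly. Volume was (length×width2)/2, and TGI used group medians. Data are mean ± SEM (n=7-8), with two-tailed t test versus vehicle.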

BRD2, BRD3 and BRD4 = assay: BET protein depletion by immunoblotting in TNBC cell lines; format: cell-based, human; conditions: for concentration giving near-complete depletion of BRD2-4 proteins / effect on BET protein levels: TNBC cell lines; for effect on BET protein levels: immunoblotting
normal mouse tissues = assay: Toxicity in immune-competent Balb/c mice; format: in vivo; conditions: 5 mg/kg intravenously, daily, 5 days a week for 2 weeks
How it was run: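 Immune-competent Balb/c mice received test compound intravenously, daily, 5 days a week for 2 weeks. Animals were sacrificed at the end of treatment, and tissues were examined for damage.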

[6] = test system: MDA-MB-453 xenograft model; assay: MDA-MB-453 xenograft efficacy study; format: in vivo; conditions: for weight loss or apparent toxicity: MDA-MB-453 model
How it was run: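 Five million MDA-MB-453 cells were implanted subcutaneously in SCID mice, which were randomised at tumour size 80-200 mm3. Dosing was IV in 10% PEG400: 3% Cremophor: 87% PBS, or oral in 2% TPGS: 98% PEG200. Tumours and body weight were measured every 2-3 days. Volume was (length×width2)/2, and TGI (%) = (Vc-Vt)/(Vc-Vo)×100 using medians. Two-tailed t test versus vehicle; n=7-8.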

[7] = PK analysis in MDA-MB-231 xenograft model; format: in vivo, mice; conditions: MDA-MB-231 model
WHIM24 PDX model = assay: WHIM24 PDX efficacy study; format: in vivo; conditions: for antitumor activity: 3 times per week for 3 weeks; for weight loss or apparent toxicity: WHIM24 model
How it was run: as §1

MCL1 = MCL1 expression by qRT-PCR and immunoblotting; format: cell-based, human; conditions: for expression of BRD2 and MCL1: MDA-MB-468 cells, 12 h immunoblotting, JQ1 2000 nM, dBET1 500 nM
TNBC cell lines [8] = assay: CellTiter Glo cell viability assay in a panel of 13 TNBC cell lines; format: cell-based, human; conditions: for IC50: read-out: IC50 growth inhibition, in 9 of the 13 cell lines, 4 days
[9] = test system: MDA-MB-468 xenograft model; assay: MDA-MB-468 xenograft efficacy study; format: in vivo, SCID mice; conditions: 10 mg/kg, IV, 3 times per week for 2-3 weeks
[10] = PK analysis in MDA-MB-468 xenograft model; format: in vivo, mice; conditions: MDA-MB-468 model
BET proteins [11] = assay: PD analysis in MDA-MB-231 xenograft tumors; format: in vivo, SCID mice; conditions: single dose 5 mg/kg, 1-3 h post drug exposure
BET proteins [12] = assay: PD analysis in MDA-MB-468 xenograft tumors; format: in vivo, SCID mice; conditions: single dose 5 mg/kg, 1-3 h post drug exposure
BET proteins [13] = assay: Binding to BET proteins
TNBC cell lines [14] = assay: Annexin V-PI apoptosis flow cytometry analysis; format: cell-based, human

CCn1nc(C2CC2)cc1Nc1nc(C(=O)NCCCOCCOCCOCCCNc2cccc3c2C(=O)N(C2CCC(=O)NC2=O)C3=O)nc2[nH]c3cc(-c4c(C)noc4C)c(OC)cc3c12 (stereo not drawn) [BETd-246]
BRD4 protein in mouse liver tissue (BRD4): effectively reduce BRD4 protein
synergy in combination with BM-1197, ABT-263 and A-1155463 (TNBC cell lines [1]; in 6 of the 7 cell lines): Modest to strong synergy
strong synergistic induction of apoptosis in combination with ABT-199 (TNBC cell lines [1]; panel of TNBC cell lines): only observed in MDA-MB-468
decrease of BRD2, BRD3 and BRD4 protein levels (MDA-MB-468 cells; 100 nM, MDA-MB-468, p<0.05, only proteins decreased out of ~5500 quantified): ≥ 2 fold
drug exposure in plasma and WHIM24 tumors [2]: reasonable drug exposure
MCL1 protein levels in tumors (BET proteins [3]; as early as 3 h after treatment): markedly reduced
duration of BET protein reduction in tumors (BET proteins [3]; single IV dose 10 mg/kg): at least 9 h
reduction of the levels of BET proteins in tumors (BET proteins [3]; single IV dose 10 mg/kg, as early as 1 h): > 80%
lowest concentration giving profound cleavage of caspase-3 and PARP [4]: 10 nM
antitumor activity ([5]; 10 mg/kg, 3 times per week for 2-3 weeks): very limited
weight loss or overt toxicity [5]: Neither BETd-246 nor BETd-260 caused significant weight loss
concentration giving near-complete depletion of BRD2-4 proteins (BRD2, BRD3 and BRD4; 1 h treatment): 30 to 100 nM
concentration giving near-complete depletion of BRD2-4 proteins (BRD2, BRD3 and BRD4; 3 h treatment): 10 to 30 nM
toxicity in normal mouse tissues (normal mouse tissues): no significant toxicity
weight loss or apparent toxicity [6]: No significant weight loss
drug exposure in plasma and xenograft tumor tissue [7]: very limited drug exposure
antitumor activity (WHIM24 PDX model; 5 mg/kg, IV): effectively inhibited WHIM24 tumor growth
antitumor activity (WHIM24 PDX model; 10 mg/kg, during treatment): partial tumor regression
weight loss or apparent toxicity (WHIM24 PDX model): Neither BETi-211 nor BETd-246 caused significant weight loss
lowest concentration giving significant down-regulation of MCL1 mRNA (MCL1; as low as, MDA-MB-468, 8 h, qRT-PCR): 10 nM
IC90 (TNBC cell lines [8]; in 7 of the 13 cell lines): < 100 nM
IC50 (TNBC cell lines [8]): < 10 nM
antitumor activity [9]: no antitumor activity
drug exposure in plasma and xenograft tumor tissue [10]: very limited drug exposure

CCn1nc(C2CC2)cc1Nc1nc(C(=O)NCCCCCc2cccc3c2CN(C2CCC(=O)NC2=O)C3=O)nc2[nH]c3cc(-c4c(C)noc4C)c(OC)cc3c12 (stereo not drawn) [BETd-260]
BET protein levels in xenograft tumors (BET proteins [11]): effectively reduced BET protein levels
antitumor activity ([5]; 5 mg/kg, 3 times per week for 3 weeks, compared with BETd-246 at 10 mg/kg): much stronger antitumor activity than BETd-246
weight loss or overt toxicity [5]: Neither BETd-246 nor BETd-260 caused significant weight loss
BET protein levels in xenograft tumors (BET proteins [12]): effectively reduced BET protein levels
effect on BET protein levels (BRD2, BRD3 and BRD4): potently depleted BET proteins at low nanomolar concentrations
drug exposure in plasma and xenograft tumor tissue [7]: much higher than that of BETd-246
times more potent than BETd-246 in growth inhibition (TNBC cell lines [8]; TNBC cells): 2-7 times
drug exposure in plasma and xenograft tumor tissue [10]: much higher than that of BETd-246

CCn1nc(C2CC2)cc1Nc1nc(COC)nc2[nH]c3cc(-c4c(C)noc4C)c(OC)cc3c12 [BETi-211]
Ki (BET proteins [13]): < 1 nM
times more potent than RX-37, JQ-1, OTX-015 or IBET-762 (BET proteins [13]): 10-100 times
synergism with either BM-1197 or ABT-263 (TNBC cell lines [1]): No clear synergism
increase of BRD2 protein level (MDA-MB-468 cells; 1000 nM, MDA-MB-468): 2 fold
apoptosis induction (TNBC cell lines [14]; 1000 nM, 48 h treatment): 3-25%
effect on BET protein levels (BRD2, BRD3 and BRD4): did not degrade BET proteins
tumor growth inhibition ([6]; 50 mg/kg, daily, 5 days a week for 2 weeks): failed to achieve tumor growth inhibition
weight loss or apparent toxicity [6]: No significant weight loss
weight loss or apparent toxicity (WHIM24 PDX model): Neither BETi-211 nor BETd-246 caused significant weight loss
growth inhibition (TNBC cell lines [8]; at 2.5 μM, achieved in 2 of the 13 cell lines): ≥ 90%
IC50 (TNBC cell lines [8]): < 1000 nM

Cc1sc2c(c1C)C(c1ccc(Cl)cc1)=N[C@@H](CC(=O)OC(C)(C)C)c1nnc(C)n1-2 [JQ1]
expression of BRD2 and MCL1 (MCL1): increased expression of BRD2 and MCL1

O=C1CCC(N2C(=O)c3ccccc3C2=O)C(=O)N1 (stereo not drawn) [Thalidomide, thalidomide, reference compound]
effect on apoptosis induction and cell proliferation (TNBC cell lines [14]; alone): no significant effect
effect on BET protein levels (BRD2, BRD3 and BRD4): no significant effect

Cc1sc2c(c1C)C(c1ccc(Cl)cc1)=N[C@@H](CC(=O)NCCCCNC(=O)COc1cccc3c1C(=O)N(C1CCC(=O)NC1=O)C3=O)c1nnc(C)n1-2 (stereo partly drawn) [dBET1, reference compound]
BET protein depletion (BRD2, BRD3 and BRD4; 500 nM, MDA-MB-468 cells, 12 h): effectively depleted BET proteins
expression of BRD2 and MCL1 (MCL1): downregulated MCL1 expression
